ChEMBL document CHEMBL5653605, “Reduced VEGF production, angiogenesis, and vascular regrowth contribute to the antitumor properties of dual mTORC1/mTORC2 inhibitors” (Cancer Res, 2011)
Activity calls are given as the source filed them. The calls are words filed in the database; no cut-off is given here.

Columns and labels:
mTORC1 = mTORC1 (Homo sapiens, UniProt P42345); experiment: Competitive inhibition of mTORC1 immunoprecipitated from human HeLa cells using His-tagged 4E-BP1 as substrate incubated for 30 mins in presence of ATP by chemiluminescence based ELISA
Procedure, shortened: (§1)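 Native mTORC1 or mTORC2 complex immunoprecipitated from HeLa lysates; kinase reaction run at 1 mM ATP.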

mTORC2 = mTORC2 (Homo sapiens, UniProt P42345); experiment: Competitive inhibition of mTORC2 immunoprecipitated from human HeLa cells using His-tagged 4E-BP1 as substrate incubated for 30 mins in presence of ATP by chemiluminescence based ELISA; procedure, shortened: as §1
[1] = biological target: T1, Serine/threonine-protein kinase mTOR (Homo sapiens, UniProt P42345); experiment: Inhibition of mTOR (unknown origin)
[2] = biological target: Phosphatidylinositol 4,5-bisphosphate 3-kinase catalytic subunit beta isoform (Homo sapiens, UniProt P42338); experiment: Inhibition of PI3Kbeta (unknown origin) in presence of ATP by HTRF assay
Phosphatidylinositol 4,5-bisphosphate 3-kinase catalytic subunit beta isoform, sequence (P42338 whole entry, canonical isoform): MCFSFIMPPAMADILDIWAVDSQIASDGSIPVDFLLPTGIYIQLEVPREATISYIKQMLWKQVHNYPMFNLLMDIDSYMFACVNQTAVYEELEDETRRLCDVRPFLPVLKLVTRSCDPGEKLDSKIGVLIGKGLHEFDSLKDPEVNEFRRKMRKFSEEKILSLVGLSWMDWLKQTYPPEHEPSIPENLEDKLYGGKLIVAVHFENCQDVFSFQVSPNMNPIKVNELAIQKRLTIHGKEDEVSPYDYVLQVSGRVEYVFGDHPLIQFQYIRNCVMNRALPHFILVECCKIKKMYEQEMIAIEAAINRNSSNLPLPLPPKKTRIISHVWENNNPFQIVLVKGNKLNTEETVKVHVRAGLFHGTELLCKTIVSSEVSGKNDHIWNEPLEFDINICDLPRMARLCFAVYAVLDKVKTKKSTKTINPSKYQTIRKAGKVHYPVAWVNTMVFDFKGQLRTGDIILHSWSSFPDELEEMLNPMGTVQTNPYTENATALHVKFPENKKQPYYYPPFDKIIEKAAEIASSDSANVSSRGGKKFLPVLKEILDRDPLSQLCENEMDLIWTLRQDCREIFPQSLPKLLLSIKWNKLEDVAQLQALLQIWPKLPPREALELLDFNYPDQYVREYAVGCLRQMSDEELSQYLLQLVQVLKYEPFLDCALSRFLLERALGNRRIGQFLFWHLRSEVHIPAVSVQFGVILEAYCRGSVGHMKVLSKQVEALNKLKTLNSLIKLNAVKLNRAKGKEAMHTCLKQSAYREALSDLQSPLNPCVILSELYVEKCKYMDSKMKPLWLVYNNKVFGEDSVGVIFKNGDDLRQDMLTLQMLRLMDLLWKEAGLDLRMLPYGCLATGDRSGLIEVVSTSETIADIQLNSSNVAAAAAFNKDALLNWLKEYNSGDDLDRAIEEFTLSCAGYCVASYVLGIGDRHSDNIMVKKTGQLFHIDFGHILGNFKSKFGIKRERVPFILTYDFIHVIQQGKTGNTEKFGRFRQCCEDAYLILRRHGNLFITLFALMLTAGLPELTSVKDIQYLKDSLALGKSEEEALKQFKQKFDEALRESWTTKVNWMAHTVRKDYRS
Procedure, shortened: (§2)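 PI3K activity by HTRF assay at […] ATP.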

[3] = biological target: Phosphatidylinositol 4,5-bisphosphate 3-kinase catalytic subunit gamma isoform (Homo sapiens, UniProt P48736); experiment: Inhibition of PI3Kgamma (unknown origin) in presence of ATP by HTRF assay; procedure, shortened: as §2
Phosphatidylinositol 4,5-bisphosphate 3-kinase catalytic subunit gamma isoform, sequence (P48736 whole entry, canonical isoform): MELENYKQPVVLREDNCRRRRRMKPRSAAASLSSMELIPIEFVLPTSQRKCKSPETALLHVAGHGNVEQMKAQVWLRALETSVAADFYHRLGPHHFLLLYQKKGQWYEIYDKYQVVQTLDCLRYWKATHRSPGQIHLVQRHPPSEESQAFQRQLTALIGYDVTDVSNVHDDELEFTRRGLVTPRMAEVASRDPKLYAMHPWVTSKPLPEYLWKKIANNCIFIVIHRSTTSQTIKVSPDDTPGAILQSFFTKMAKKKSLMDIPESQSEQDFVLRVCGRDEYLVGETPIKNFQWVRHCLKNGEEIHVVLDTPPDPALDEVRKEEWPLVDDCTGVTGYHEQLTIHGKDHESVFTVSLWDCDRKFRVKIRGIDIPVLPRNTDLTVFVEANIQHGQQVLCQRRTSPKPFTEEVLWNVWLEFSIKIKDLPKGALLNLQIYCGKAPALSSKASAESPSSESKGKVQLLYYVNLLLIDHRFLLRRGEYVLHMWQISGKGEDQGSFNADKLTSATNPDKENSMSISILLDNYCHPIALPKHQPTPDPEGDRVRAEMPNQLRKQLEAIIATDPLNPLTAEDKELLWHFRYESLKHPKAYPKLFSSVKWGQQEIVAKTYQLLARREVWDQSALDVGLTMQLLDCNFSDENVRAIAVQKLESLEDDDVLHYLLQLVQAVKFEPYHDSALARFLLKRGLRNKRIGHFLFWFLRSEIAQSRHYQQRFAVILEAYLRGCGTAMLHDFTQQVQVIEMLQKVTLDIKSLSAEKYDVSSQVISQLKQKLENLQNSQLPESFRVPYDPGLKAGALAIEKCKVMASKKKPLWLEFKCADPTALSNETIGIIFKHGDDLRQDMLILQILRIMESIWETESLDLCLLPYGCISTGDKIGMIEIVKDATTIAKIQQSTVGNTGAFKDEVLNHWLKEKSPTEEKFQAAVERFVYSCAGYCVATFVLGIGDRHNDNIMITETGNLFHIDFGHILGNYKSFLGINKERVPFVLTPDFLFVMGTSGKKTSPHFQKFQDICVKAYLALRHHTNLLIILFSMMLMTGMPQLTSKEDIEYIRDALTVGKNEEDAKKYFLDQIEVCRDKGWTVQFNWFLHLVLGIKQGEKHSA

[4] = biological target: RAC-alpha serine/threonine-protein kinase (Homo sapiens) (UniProt P31749); experiment: Inhibition of AKT phosphorylation at Ser 473 site in serum deprived/insulin stimulated human OVCAR-3 cells harboring PTEN and wild type PI3K preincubated for 2 hrs followed by insulin stimulation and measured immediately by Western blot analysis; format: cell-based; conditions: dose 0.001-10 µM
RAC-alpha serine/threonine-protein kinase (Homo sapiens), sequence (P31749 whole entry): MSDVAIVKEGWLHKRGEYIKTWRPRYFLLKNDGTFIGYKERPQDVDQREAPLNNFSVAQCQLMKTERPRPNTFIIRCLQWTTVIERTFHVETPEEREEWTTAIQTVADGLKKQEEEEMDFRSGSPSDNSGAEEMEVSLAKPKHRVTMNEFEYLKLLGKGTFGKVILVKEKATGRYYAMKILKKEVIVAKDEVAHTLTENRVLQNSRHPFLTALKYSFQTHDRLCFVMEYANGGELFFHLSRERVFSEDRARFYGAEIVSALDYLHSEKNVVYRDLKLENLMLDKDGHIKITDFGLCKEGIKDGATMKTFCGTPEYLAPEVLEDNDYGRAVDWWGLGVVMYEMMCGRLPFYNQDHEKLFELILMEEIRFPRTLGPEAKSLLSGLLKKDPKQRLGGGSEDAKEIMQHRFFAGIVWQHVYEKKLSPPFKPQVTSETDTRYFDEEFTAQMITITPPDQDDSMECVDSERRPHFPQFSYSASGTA

[5] = biological target: Proline-rich AKT1 substrate 1 (Homo sapiens) (UniProt Q96B36); experiment: Inhibition of PRAS40 phosphorylation at Ser 246 residue in serum deprived/insulin stimulated human OVCAR-3 cells harboring PTEN and wild type PI3K preincubated for 2 hrs followed by insulin stimulation and measured immediately by Western blot analysis; format: cell-based; conditions: dose 0.001-10 µM
[6] = biological target: Eukaryotic translation initiation factor 4E-binding protein 1 (Homo sapiens) (UniProt Q13541); experiment: Inhibition of 4E-BP1 phosphorylation at Ser 37/46 residues in serum deprived/insulin stimulated human OVCAR-3 cells harboring PTEN and wild type PI3K preincubated for 2 hrs followed by insulin stimulation and measured immediately by Western blot analysis; format: cell-based; conditions: dose 0.001-10 µM
Eukaryotic translation initiation factor 4E-binding protein 1 (Homo sapiens), sequence (Q13541 whole entry): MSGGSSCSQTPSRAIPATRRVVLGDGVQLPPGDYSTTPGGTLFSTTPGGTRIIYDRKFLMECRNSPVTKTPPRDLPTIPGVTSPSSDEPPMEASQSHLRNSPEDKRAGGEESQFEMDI

OVCAR-3 [7] = experiment: (§3) Inhibition of S6K phosphorylation at 235/236 residues in serum deprived/insulin stimulated human OVCAR-3 cells harboring PTEN and wild type PI3K at 0.001 to 10 uM preincubated for 2 hrs followed by insulin stimulation and measured immediately by Western blot analysis; format: cell-based; conditions: dose 0.001-10 µM
OVCAR-3 [8] = experiment: as §3, with “S6K” for “S6K phosphorylation”, “PI3K assessed as inhibition of s6 substrate phosphorylation at […] residue” for “PI3K”; format: cell-based; conditions: dose 0.001-10 µM
Mus musculus [9] = experiment: In vivo inhibition of 4E-BP1 phosphorylation at Ser37/46 residues in nu/nu CD-1 mouse xenografted with human GEO cells at 65 mg/kg administered for 12 days and measured 2 hrs post last dose by Western blot analysis; format: functional, organism-based; conditions: time 290.0 hrs
Procedure, shortened: (§4)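 nu/nu CD-1 mice carrying s.c. GEO flank xenografts dosed 65 mg/kg for 12 days; tumors snap-frozen 2, 8, 24 h after dosing, homogenized in Triton X-100/HEPES pH 7.4 lysis buffer with phosphatase inhibitors; phospho and total 4E-BP1 (37/46), Akt (S473), S6 (235/236) quantified by Western blot; n=2.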

Mus musculus [10] = experiment: In vivo inhibition of S6 phosphorylation at 235/236 residues in nu/nu CD-1 mouse xenografted with human GEO cells at 65 mg/kg administered for 12 days and measured 2 to 24 hrs post last dose by Western blot analysis; format: functional, organism-based; conditions: time 290-312 hrs; procedure, shortened: as §4
[11] = Drug concentration in nu/nu CD-1 mouse plasma xenografted with human GEO cells at 65 mg/kg administered for 12 days and measured 8 hrs post last dose; format: ADME, organism-based
Procedure, shortened: (§5)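 nu/nu CD-1 mice bearing s.c. right-flank GEO xenografts dosed at 65 mg/kg for 12 days; plasma drug level sampled at 2 or 8 h after last dose; median reported.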

[12] = Drug concentration in nu/nu CD-1 mouse plasma xenografted with human GEO cells at 65 mg/kg administered for 12 days and measured 2 hrs post last dose; format: ADME, organism-based; procedure, shortened: as §5
GEO = experiment: Antitumor activity against human GEO cells xenografted in nu/nu CD-1 mouse assessed as slower tumor growth at 65 mg/kg administered once a day for 12 days and measured twice weekly; format: functional, organism-based; conditions: time 12.0 day
NCI-H292 [13] = experiment: Antitumor activity against human NCI-H292 cells xenografted in nu/nu CD-1 mouse assessed as tumor growth inhibition at 50 mg/kg qd administered for 21 days and measured twice weekly relative to control; format: functional; conditions: NCI-H292, 504 h, time 21 day, read-out: TGI
Procedure, shortened: (§6)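 Xenograft combination study: H292 or Ovar-5 cells implanted s.c. in the right flank of nu/nu CD-1 mice. Ovar-5 cells grown in RPMI with 10% serum and 1% L-glutamine. […] Tumor growth followed, with growth inhibition reported as median TGI over the dosing period.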

NCI-H292 [14] = experiment: Antitumor activity against human NCI-H292 cells xenografted in nu/nu CD-1 mouse assessed as tumor growth inhibition at 50 mg/kg qd administered for 21 days in presence of sunitinib and measured twice weekly relative to control; format: functional; conditions: NCI-H292, 504 h, time 21 day, read-out: TGI; procedure, shortened: as §6
NCI-H292 [15] = experiment: Antitumor activity against human NCI-H292 cells xenografted in nu/nu CD-1 mouse assessed as maximal tumor regression at 50 mg/kg qd administered for 21 days in presence of sunitinib and measured twice weekly relative to control; format: functional; conditions: time 21 day
OVCAR-5 [16] = experiment: Antitumor activity against human OVCAR-5 cells xenografted in nu/nu CD-1 mouse assessed as tumor growth inhibition at 50 mg/kg qd administered for 14 days and measured twice weekly relative to control; format: functional; conditions: OVCAR-5, 336 h, time 14 day, read-out: TGI; procedure, shortened: as §6
OVCAR-5 [17] = experiment: Antitumor activity against human OVCAR-5 cells xenografted in nu/nu CD-1 mouse assessed as tumor growth inhibition at 50 mg/kg qd administered for 14 days in presence of sunitinib and measured twice weekly relative to control; format: functional; conditions: OVCAR-5, 336 h, time 14 day, read-out: TGI; procedure, shortened: as §6
OVCAR-5 [18] = experiment: Antitumor activity against human OVCAR-5 cells xenografted in nu/nu CD-1 mouse assessed as maximal tumor regression at 50 mg/kg qd administered for 14 days in presence of sunitinib and measured twice weekly relative to control; format: functional; conditions: time 14 day
[19] = biological target: T1, Serine/threonine-protein kinase mTOR; experiment: Inhibition of mTOR (unknown origin) assessed as reduction in 4E-BP1 phosphorylation by cell based assay
[20] = biological target: Vascular endothelial growth factor receptor 2 (Homo sapiens, UniProt P35968); experiment: Inhibition of VEGFR2 phosphorylation (unknown origin) by cell based assay
[21] = biological target: Epidermal growth factor receptor (Homo sapiens, UniProt P00533); experiment: Inhibition of EGFR phosphorylation (unknown origin) by cell based assay
Epidermal growth factor receptor, sequence (P00533 whole entry): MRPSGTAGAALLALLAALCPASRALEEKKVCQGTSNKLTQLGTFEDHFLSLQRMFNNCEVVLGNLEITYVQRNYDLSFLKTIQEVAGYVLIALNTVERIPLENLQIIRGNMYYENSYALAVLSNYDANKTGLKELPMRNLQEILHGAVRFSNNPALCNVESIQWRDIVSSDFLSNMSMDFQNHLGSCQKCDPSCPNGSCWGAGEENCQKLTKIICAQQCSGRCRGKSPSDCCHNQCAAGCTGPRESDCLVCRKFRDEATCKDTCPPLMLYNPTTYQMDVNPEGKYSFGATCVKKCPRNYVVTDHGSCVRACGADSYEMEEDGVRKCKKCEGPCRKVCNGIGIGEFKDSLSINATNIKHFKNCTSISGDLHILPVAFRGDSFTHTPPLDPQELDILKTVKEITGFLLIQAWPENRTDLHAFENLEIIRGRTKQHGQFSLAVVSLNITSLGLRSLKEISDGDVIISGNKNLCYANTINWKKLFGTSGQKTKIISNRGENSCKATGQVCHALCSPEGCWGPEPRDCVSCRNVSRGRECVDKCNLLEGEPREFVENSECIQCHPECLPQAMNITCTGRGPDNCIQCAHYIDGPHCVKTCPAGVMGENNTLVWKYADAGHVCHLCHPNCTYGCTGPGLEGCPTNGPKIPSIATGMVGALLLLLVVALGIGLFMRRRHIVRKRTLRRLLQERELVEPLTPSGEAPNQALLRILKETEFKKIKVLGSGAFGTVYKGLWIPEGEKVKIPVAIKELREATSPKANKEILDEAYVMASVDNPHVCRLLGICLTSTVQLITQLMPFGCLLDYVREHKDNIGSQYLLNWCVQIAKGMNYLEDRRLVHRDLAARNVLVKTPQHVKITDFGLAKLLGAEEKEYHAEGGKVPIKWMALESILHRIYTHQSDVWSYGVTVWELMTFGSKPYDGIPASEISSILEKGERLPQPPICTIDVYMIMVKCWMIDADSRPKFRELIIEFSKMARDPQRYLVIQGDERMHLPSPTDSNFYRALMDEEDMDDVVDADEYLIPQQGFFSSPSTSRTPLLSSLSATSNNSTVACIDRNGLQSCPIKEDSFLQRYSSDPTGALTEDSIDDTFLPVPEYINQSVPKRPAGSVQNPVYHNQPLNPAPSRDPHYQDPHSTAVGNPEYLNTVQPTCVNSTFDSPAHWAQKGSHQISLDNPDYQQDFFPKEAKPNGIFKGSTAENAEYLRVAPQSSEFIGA

Ephrin type-A receptor 2 = Ephrin type-A receptor 2 (Homo sapiens, UniProt P29317); experiment: Inhibition of EphA2 phosphorylation (unknown origin) by cell based assay
[22] = biological target: Proto-oncogene tyrosine-protein kinase Src (Homo sapiens, UniProt P12931); experiment: Inhibition of SRC (unknown origin) assessed as reduction in phosphorylated FAK level by cell based assay
Proto-oncogene tyrosine-protein kinase Src, sequence (P12931 2-536 limits assumed): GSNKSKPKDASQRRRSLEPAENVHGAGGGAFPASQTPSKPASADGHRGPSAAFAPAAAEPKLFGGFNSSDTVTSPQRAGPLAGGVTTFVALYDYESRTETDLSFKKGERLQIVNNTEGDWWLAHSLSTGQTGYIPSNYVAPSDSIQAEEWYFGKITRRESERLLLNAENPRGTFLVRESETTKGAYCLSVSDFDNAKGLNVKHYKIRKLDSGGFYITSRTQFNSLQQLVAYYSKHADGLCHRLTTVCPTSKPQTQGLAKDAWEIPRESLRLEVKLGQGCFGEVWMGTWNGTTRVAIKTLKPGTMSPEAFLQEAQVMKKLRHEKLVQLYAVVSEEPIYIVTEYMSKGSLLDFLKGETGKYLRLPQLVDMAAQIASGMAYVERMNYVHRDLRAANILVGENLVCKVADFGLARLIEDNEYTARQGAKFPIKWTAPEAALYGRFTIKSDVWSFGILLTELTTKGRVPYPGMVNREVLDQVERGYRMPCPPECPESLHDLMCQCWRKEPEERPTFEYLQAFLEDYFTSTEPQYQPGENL

[23] = Inhibition of MAPK (unknown origin) signaling axis assessed as reduction in phosphorylated ERK1/2 level by cell based assay; conditions: Homo sapiens
Mus musculus [24] = experiment: In vivo inhibition of AKT phosphorylation at Ser473 residues in nu/nu CD-1 mouse xenografted with human GEO cells at 65 mg/kg administered for 12 days and measured 2 to 24 hrs post last dose by Western blot analysis relative to control; conditions: time 290-312 hrs
NCI-H292 [25] = experiment: Antitumor activity against human NCI-H292 cells xenografted in nu/nu CD-1 mouse assessed as tumor growth inhibition at 40 mg/kg qd administered for 21 days and measured twice weekly relative to control; format: functional; conditions: NCI-H292, 504 h, time 21 day, read-out: TGI; procedure, shortened: as §6
NCI-H292 [26] = experiment: Antitumor activity against human NCI-H292 cells xenografted in nu/nu CD-1 mouse assessed as tumor growth inhibition at 40 mg/kg qd administered for 21 days in presence of OSI-027 and measured twice weekly relative to control; format: functional; conditions: NCI-H292, 504 h, time 21 day, read-out: TGI; procedure, shortened: as §6
NCI-H292 [27] = experiment: Antitumor activity against human NCI-H292 cells xenografted in nu/nu CD-1 mouse assessed as maximal tumor regression at 40 mg/kg qd administered for 21 days in presence of OSI-027 and measured twice weekly relative to control; format: functional; conditions: time 21 day
OVCAR-5 [28] = experiment: Antitumor activity against human OVCAR-5 cells xenografted in nu/nu CD-1 mouse assessed as tumor growth inhibition at 40 mg/kg qd administered for 14 days and measured twice weekly relative to control; format: functional; conditions: OVCAR-5, 336 h, time 14 day, read-out: TGI; procedure, shortened: as §6
OVCAR-5 [29] = experiment: Antitumor activity against human OVCAR-5 cells xenografted in nu/nu CD-1 mouse assessed as tumor growth inhibition at 40 mg/kg qd administered for 14 days in presence of OSI-027 and measured twice weekly relative to control; format: functional; conditions: OVCAR-5, 336 h, time 14 day, read-out: TGI; procedure, shortened: as §6
OVCAR-5 [30] = experiment: Antitumor activity against human OVCAR-5 cells xenografted in nu/nu CD-1 mouse assessed as maximal tumor regression at 40 mg/kg qd administered for 14 days in presence of OSI-027 and measured twice weekly relative to control; format: functional; conditions: time 14 day

With `COc1cccc2cc(-c3nc([C@H]4CC[C@H](C(=O)O)CC4)n4ncnc(N)c34)[nH]c12` [OSI-027] the IC50 (mTORC1) was 22 nM, the IC50 (mTORC2) was 65 nM and the IC50 [1] was 4 nM. For the same compound, the IC50 [2] was over 30000 nM, the IC50 [3] was 420 nM and the inhibition [4] was “Dose-Dependent Effect”. For the same compound, the inhibition [5] was “Dose-Dependent Effect”, the inhibition [6] was “Dose-Dependent Effect” and the inhibition (OVCAR-3 [7]) was “Active”. For the same compound, the inhibition (OVCAR-3 [8]) was “Active”, the inhibition (Mus musculus [9]) was “Active” and the inhibition (Mus musculus [10]) was “Active”. For the same compound, the concentration at 296 h [11] was 14.9 µM, the concentration at 290 h [12] was 21.3 µM and the Activity (GEO) was “Active”. The inhibition in vivo at 50 mg/kg (NCI-H292 [13]) was 61%, the inhibition in vivo at 50 mg/kg (NCI-H292 [14]) was 100% and the Activity (NCI-H292 [15]) was 59%. For the same compound, the inhibition in vivo at 50 mg/kg (OVCAR-5 [16]) was 55%, the inhibition in vivo at 50 mg/kg (OVCAR-5 [17]) was 100% and the Activity (OVCAR-5 [18]) was 38%. It also gave an IC50 [19] of 1000 nM, an IC50 [20] of over 40000 nM and an IC50 [21] of over 40000 nM. The IC50 (Ephrin type-A receptor 2) was over 40000 nM, the IC50 [22] was over 40000 nM and the IC50 [23] was over 20000 nM. The inhibition (Mus musculus [24]) was “Active”.

For `CCN(CC)CCNC(=O)c1c(C)[nH]c(/C=C2\C(=O)Nc3ccc(F)cc32)c1C` [SUNITINIB], the inhibition in vivo at 40 mg/kg (NCI-H292 [25]) was 47%, the inhibition in vivo at 40 mg/kg (NCI-H292 [26]) was 100% and the Activity (NCI-H292 [27]) was 59%. For the same compound, the inhibition in vivo at 40 mg/kg (OVCAR-5 [28]) was 68%, the inhibition in vivo at 40 mg/kg (OVCAR-5 [29]) was 100% and the Activity (OVCAR-5 [30]) was 38%.
